Laboratory results published in ChEMBL document CHEMBL1125727 (J Med Chem, 1991).

Experiments:
Assay type in all cases: functional, cell-based
[1] = system: P388; experiment: Optimal dose administered as a single dose by intraperitoneal inoculation of 10 X E6 murine leukemia P388 cell lines.; details: Mus musculus
Method in brief: (§1)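 Mice inoculated intraperitoneally with 10⁶ P388 leukemia cells. Single drug dose on day 1 in 0.1 or 0.2 mL of 30% v/v ethanol/water. Optimal dose given in mg/kg. ILS is the percentage increase in lifespan at the optimal dose, with values above 20% taken as significant.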

[2] = system: UV4; experiment: Hypersensitivity factor obtained from in vitro cytotoxicities against Chinese hamster ovary derived AA8 / UV4 cell lines; details: Cricetulus griseus
Method in brief: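 HF = IC50(AA8)/IC50(UV4). Both lines kept in Alpha MEM with 10% fetal calf serum and exposed to drug for 18 h, then washed three times and grown 72 h more. Density read by methylene blue. Each IC50 is the nominal concentration giving 50% of control density, with eight controls per plate.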

[3] = system: CHO-AA8; experiment: Compound was evaluated for in vitro cytotoxicities against Chinese hamster ovary derived AA8 cell lines.; details: Cricetulus griseus
Method in brief: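 AA8 cells kept in exponential growth in Alpha MEM with 10% fetal calf serum. Log-phase cultures in 96-well plates, drug exposure 18 h, ended by three washes with fresh medium, then 72 h further growth. Cell density read by methylene blue staining. IC50 is the nominal concentration reducing cell density to 50% of control, with eight controls per plate.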

[4] = system: P388; experiment: In vitro cytotoxicity against murine leukemia P388 cell line.; details: Mus musculus
Method in brief: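 P388 cells kept in exponential growth in RPMI 1640 with 10% fetal calf serum. Log-phase cultures in 96-well plates with drug present throughout 72 h growth. Final density read by a modified MTT method. IC50 is the nominal concentration reducing cell density to 50% of control, with eight controls per plate.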

[5] = system: P388; experiment: Percentage increase in lifespan of drug-related tumor bearing animals when heated at the optimal dose and tested in murine leukemia P388 cell lines.; details: Mus musculus; method in brief: as §1

| SMILES | OD [1] | HF [2] | IC50 [3] | IC50 [4] | ILS [5] |
| --- | --- | --- | --- | --- | --- |
| CCN(CCCl)c1ccc(CCCNC(=O)c2ccc(NCCCc3ccc(N(CC)CCCl)cc3)c3cc4ccccc4nc23)cc1 | 45 mg/kg | 5.4 | 1.5 µM | 0.29 µM | 25% |
| CCN(CCCl)c1ccc(SCCNC(=O)c2ccc(NCCSc3ccc(N(CC)CCCl)cc3)c3cc4ccccc4nc23)cc1 | – | 7.4 | 9.4 µM | 0.55 µM | – |
| CN(C)CCNC(=O)c1ccc(NCCCc2ccc(N(CCCl)CCCl)cc2)c2cc3ccccc3nc12 | 13.3 mg/kg | 19 | 0.21 µM | 0.06 µM | – |
| COc1cc(NS(C)(=O)=O)ccc1Nc1ccc(C(=O)NCCCc2ccc(N(CCCl)CCCl)cc2)c2nc3ccccc3cc12 | 65 mg/kg | > 50 | > 4000 µM | 0.18 µM | 26% |
| O=C(O)CCCc1ccc(N(CCCl)CCCl)cc1 [CHLORAMBUCIL] | 225 mg/kg | 58 | – | – | 37% |
